Each molecule was assayed against V-type proton ATPase subunit B, brain isoform (Bos taurus) (UniProt P31408) (assay: Inhibition of V-ATPase-driven proton transport in membrane vesicles derived from bovine chromaffin granules (bCG); Potency ratio expressed as IC50 of compound/IC50 of baf A1).
Outline: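 Proton transport in bovine chromaffin granule inside-out vesicles, read by acridine orange (5 μM) fluorescence quench with 1 mM Na₂ATP, pH 7.4. IC50 from ≥3 duplicated doses by four-parameter logistic fit. Each IC50 is divided by the bafilomycin A₁ IC50 from the same experiment, to correct for membrane batch and protein level.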

V-type proton ATPase subunit B, brain isoform (Bos taurus), sequence (P31408 whole entry, canonical isoform): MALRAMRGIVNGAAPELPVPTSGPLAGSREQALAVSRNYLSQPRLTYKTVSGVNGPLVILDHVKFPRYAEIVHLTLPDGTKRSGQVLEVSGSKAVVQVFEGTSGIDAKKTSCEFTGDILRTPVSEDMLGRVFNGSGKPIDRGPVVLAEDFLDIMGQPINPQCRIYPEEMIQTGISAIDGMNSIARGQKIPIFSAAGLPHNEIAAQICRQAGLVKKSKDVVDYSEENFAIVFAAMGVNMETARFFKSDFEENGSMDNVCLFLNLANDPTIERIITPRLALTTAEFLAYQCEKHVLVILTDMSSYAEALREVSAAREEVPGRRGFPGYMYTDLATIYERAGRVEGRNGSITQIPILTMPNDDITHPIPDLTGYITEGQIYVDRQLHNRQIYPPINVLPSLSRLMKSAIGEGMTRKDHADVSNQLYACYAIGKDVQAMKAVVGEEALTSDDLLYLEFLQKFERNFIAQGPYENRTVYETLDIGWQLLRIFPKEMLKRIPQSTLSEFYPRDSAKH

**Q.** How did the Potency ratio turn out when `CO/C1=C\C(C)=C\[C@@H](C)[C@@H](O)[C@@H](C)C/C(C)=C/C=C/[C@H](OC)[C@@H]([C@@H](C)[C@@H](O)[C@H](C)[C@@]2(O)C[C@@H](OC)[C@H](C)[C@@H](C(C)C)O2)OC1=O` was run?
**A.** Its Potency ratio is 1.2.

**Q.** Which Potency ratio does the source give for `CO/C1=C\C(C)=C\[C@@H](C)C(=O)[C@@H](C)C/C(C)=C/C=C/[C@H](OC)[C@@H]([C@@H](C)[C@@H](O)[C@H](C)[C@@]2(O)C[C@@H](O)[C@H](C)[C@@H](C(C)C)O2)OC1=O` here?
**A.** Its Potency ratio is 32.

**Q.** For `CCO[C@@H]1C[C@](O)([C@@H](C)[C@H](O)[C@H](C)[C@H]2OC(=O)/C(OC)=C/C(C)=C/[C@@H](C)[C@@H](O)[C@@H](C)C/C(C)=C/C=C/[C@@H]2OC)O[C@H](C(C)C)[C@H]1C`, which Potency ratio is on record?
**A.** Its Potency ratio is 1.2.

**Q.** With `CO/C1=C\C(C)=C\C(C)C(=O)[C@@H](C)C/C(C)=C/C=C/C(OC)[C@@H]([C@@H](C)C(=O)[C@H](C)C2=CC(=O)[C@H](C)[C@@H](C(C)C)O2)OC1=O` (some centres not stated) as the molecule, how does the Potency ratio read?
**A.** Its Potency ratio is 3050.

**Q.** For `CO/C1=C\C(C)=C\[C@@H](C)[C@@H](O)[C@@H](C)C/C(C)=C/C=C/[C@H](OC)[C@@H]([C@@H](C)[C@@H](O)[C@H](C)[C@@]2(O)C[C@@H](O)[C@H](C)[C@@H](C(C)C)O2)OC1=O`, which Potency ratio is on record?
**A.** The Potency ratio was 1.

**Q.** For `CO/C1=C\C(C)=C\[C@@H](C)C(=O)[C@@H](C)C/C(C)=C/C=C/[C@H](OC)[C@@H]([C@@H](C)[C@@H](O)[C@H](C)[C@@]2(O)CC(=O)[C@H](C)[C@@H](C(C)C)O2)OC1=O`, which Potency ratio is on record?
**A.** Its Potency ratio is 112.

**Q.** With `COC(=O)/C(=C/C(C)=C/[C@@H](C)[C@@H](O)[C@@H](C)C/C(C)=C/C=C/[C@H](OC)[C@H](O)[C@@H](C)[C@@H](O)[C@H](C)[C@@]1(O)C[C@@H](O)[C@H](C)[C@@H](C(C)C)O1)OC` as the molecule, how does the Potency ratio read?
**A.** Its Potency ratio is 330.

**Q.** `C/C=C/CC(O)[C@@H](C)[C@H](O)[C@H](C)[C@H]1OC(=O)/C(OC)=C/C(C)=C/[C@@H](C)[C@@H](O)[C@@H](C)C/C(C)=C/C=C/[C@@H]1OC` (some centres not stated) was tested. Which Potency ratio did it give?
**A.** The Potency ratio was 2.6.

**Q.** For `CO/C1=C\C(C)=C\[C@@H](C)[C@@H](O)[C@@H](C)C/C(C)=C/C=C/[C@H](OC)[C@@H]([C@@H](C)[C@@H](O)[C@H](C)C(O)C[C@H](O)[C@H](C)C(O)C(C)C)OC1=O` (some centres not stated), which Potency ratio is on record?
**A.** The Potency ratio was 8.2.

**Q.** With `CO/C1=C\C(C)=C\[C@@H](C)[C@@H](O)[C@@H](C)C/C(C)=C/C=C/[C@H](OC)[C@@H]([C@@H](C)[C@@H](O)[C@H](C)[C@@]2(O)C[C@@H](N3CCCCC3)[C@H](C)[C@@H](C(C)C)O2)OC1=O` as the molecule, how does the Potency ratio read?
**A.** Its Potency ratio is 6.7.

**Q.** Which Potency ratio does the source give for `COC1/C=C(\C)C[C@@H](C)[C@@H](O)[C@@H](C)CC(C)/C=C/CC(OC)[C@@H]([C@@H](C)[C@@H](O)[C@H](C)[C@@]2(O)C[C@@H](O)[C@H](C)[C@@H](C(C)C)O2)OC1=O` (some centres not stated) here?
**A.** The Potency ratio was 2110.

**Q.** With `CO/C1=C\C(C)=C\[C@@H](C)[C@@H](O)[C@@H](C)C/C(C)=C/C=C/[C@H](OC)[C@@H]([C@@H](C)[C@@H](O)[C@H](C)C(=O)/C=C/[C@H](C)C(O)C(C)C)OC1=O` (some centres not stated) as the molecule, how does the Potency ratio read?
**A.** Its Potency ratio is 15.

**Q.** `CO/C1=C\C(C)=C\[C@@H](C)[C@@H](O)[C@@H](C)C/C(C)=C/C=C/[C@H](OC)[C@@H]([C@@H](C)[C@@H](O)[C@H](C)[C@@]2(OC)C[C@@H](O)[C@H](C)[C@@H](C(C)C)O2)OC1=O` was tested. Which Potency ratio did it give?
**A.** Its Potency ratio is 1.4.

**Q.** With `CCCO[C@@H]1C[C@](OC)([C@@H](C)[C@H](O)[C@H](C)[C@H]2OC(=O)/C(OC)=C/C(C)=C/[C@@H](C)[C@@H](O)[C@@H](C)C/C(C)=C/C=C/[C@@H]2OC)O[C@H](C(C)C)[C@H]1C` as the molecule, how does the Potency ratio read?
**A.** Its Potency ratio is 5.

**Q.** `CO/C1=C\C(C)=C\[C@@H](C)[C@@H](O)[C@@H](C)C/C(C)=C/C=C/[C@H](OC)[C@@H]([C@@H](C)[C@@H](O)[C@H](C)[C@@]2(O)C[C@@H](NC3CCCCC3)[C@H](C)[C@@H](C(C)C)O2)OC1=O` was tested. Which Potency ratio did it give?
**A.** The Potency ratio was 9.2.

**Q.** For `CO/C1=C\C(C)=C\[C@@H](C)[C@@H](O)[C@@H](C)C/C(C)=C/C=C/[C@H](OC)[C@@H]([C@@H](C)[C@@H](O)[C@H](C)[C@@]2(O)CC(=O)[C@H](C)[C@@H](C(C)C)O2)OC1=O`, which Potency ratio is on record?
**A.** Its Potency ratio is 2.2.

**Q.** For `C/C=C/CC(=O)[C@@H](C)[C@H](O)[C@H](C)[C@H]1OC(=O)/C(OC)=C/C(C)=C/[C@@H](C)[C@@H](O)[C@@H](C)C/C(C)=C/C=C/[C@@H]1OC`, which Potency ratio is on record?
**A.** The Potency ratio was 21.
